Test system: HEK-293T
Experiment: Multiplex assay against HEK293T
Type: toxicity, cell-based
Conditions: human
Outline: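 On a CQ1 microscope at 37°C and 5% CO2, live cells were imaged after compound addition. They had been stained at seeding with Hoechst33342, BioTracker Green Microtubule Cytoskeleton Dye, MitoTracker Red and Annexin V Alexa Fluor 680. CellPathfinder machine-learning gating assigned cells to Hoechst high-intensity objects or normal cells, normal cells to healthy, pyknosed or fragmented nuclei, and pyknosed cells to mitotic or apoptotic. Tubulin, mitochondrial-mass and membrane-permeability phenotypes are per cents of healthy-nucleus cells.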

[1] = 12 h, 1 µM, compound concentration 1 uM, replicate 1
[2] = 12 h, 1 µM, compound concentration 1 uM, replicate 2
[3] = 12 h, 10 µM, compound concentration 10 uM, replicate 1
[4] = 12 h, 10 µM, compound concentration 10 uM, replicate 2
[5] = 24 h, 1 µM, compound concentration 1 uM, replicate 1
[6] = 24 h, 1 µM, compound concentration 1 uM, replicate 2
[7] = 24 h, 10 µM, compound concentration 10 uM, replicate 1
[8] = 24 h, 10 µM, compound concentration 10 uM, replicate 2
[9] = 48 h, 1 µM, compound concentration 1 uM, replicate 1
[10] = 48 h, 1 µM, compound concentration 1 uM, replicate 2
[11] = 48 h, 10 µM, compound concentration 10 uM, replicate 1
[12] = 48 h, 10 µM, compound concentration 10 uM, replicate 2

For `CC[C@@H](C)Nc1nc(C)nc2c(-c3ccc(OC)nc3C)c(C)nn12` [PEXACERFONT], the “Population Apoptotic (%)” value [1] was 33%, the “Population Fragmented Nuclei (%)” value [1] was 7% and the “Population Healthy Nuclei (%)” value [1] was 79%. The “Population Hoechst High Intensity Objects (%)” value [1] was 6%, the “Population Membrane Permeable-Phenotype (%)” value [1] was 0% and the “Population Mitochondria Different-Phenotype (%)” value [1] was 45%. For the same compound, the “Population Mitotic Cells (%)” value [1] was 66%, the “Population Normal (%)” value [1] was 93% and the “Population Pyknosed Nuclei (%)” value [1] was 13%. The “Population Tubulin-Different-Phenotype (%)” value [1] was 34%, the “Total Cell Count” value [1] was 399 and the “Population Apoptotic (%)” value [2] was 47%. The “Population Fragmented Nuclei (%)” value [2] was 5%, the “Population Healthy Nuclei (%)” value [2] was 82% and the “Population Hoechst High Intensity Objects (%)” value [2] was 8%. For the same compound, the “Population Mitochondria Different-Phenotype (%)” value [2] was 61%, the “Population Mitotic Cells (%)” value [2] was 52% and the “Population Normal (%)” value [2] was 91%. For the same compound, the “Population Pyknosed Nuclei (%)” value [2] was 11%, the “Population Tubulin-Different-Phenotype (%)” value [2] was 31% and the “Total Cell Count” value [2] was 314. The “Population Apoptotic (%)” value [3] was 38%, the “Population Fragmented Nuclei (%)” value [3] was 6% and the “Population Healthy Nuclei (%)” value [3] was 75%. The “Population Hoechst High Intensity Objects (%)” value [3] was 8%, the “Population Membrane Permeable-Phenotype (%)” value [3] was 0% and the “Population Mitochondria Different-Phenotype (%)” value [3] was 59%. The “Population Mitotic Cells (%)” value [3] was 61%, the “Population Normal (%)” value [3] was 91% and the “Population Pyknosed Nuclei (%)” value [3] was 17%. For the same compound, the “Population Tubulin-Different-Phenotype (%)” value [3] was 54%, the “Total Cell Count” value [3] was 451 and the “Population Apoptotic (%)” value [4] was 41%. The “Population Fragmented Nuclei (%)” value [4] was 9%, the “Population Healthy Nuclei (%)” value [4] was 74% and the “Population Hoechst High Intensity Objects (%)” value [4] was 11%. The “Population Membrane Permeable-Phenotype (%)” value [4] was 1%, the “Population Mitochondria Different-Phenotype (%)” value [4] was 75% and the “Population Mitotic Cells (%)” value [4] was 58%. The “Population Normal (%)” value [4] was 88%, the “Population Pyknosed Nuclei (%)” value [4] was 16% and the “Population Tubulin-Different-Phenotype (%)” value [4] was 55%. For the same compound, the “Total Cell Count” value [4] was 321, the “Population Apoptotic (%)” value [5] was 24% and the “Population Fragmented Nuclei (%)” value [5] was 8%. The “Population Healthy Nuclei (%)” value [5] was 79%, the “Population Hoechst High Intensity Objects (%)” value [5] was 3% and the “Population Membrane Permeable-Phenotype (%)” value [5] was 0%. The “Population Mitochondria Different-Phenotype (%)” value [5] was 26%, the “Population Mitotic Cells (%)” value [5] was 75% and the “Population Normal (%)” value [5] was 96%. The “Population Pyknosed Nuclei (%)” value [5] was 11%, the “Population Tubulin-Different-Phenotype (%)” value [5] was 21% and the “Total Cell Count” value [5] was 508. For the same compound, the “Population Apoptotic (%)” value [6] was 45%, the “Population Fragmented Nuclei (%)” value [6] was 13% and the “Population Healthy Nuclei (%)” value [6] was 76%. For the same compound, the “Population Hoechst High Intensity Objects (%)” value [6] was 7%, the “Population Mitochondria Different-Phenotype (%)” value [6] was 34% and the “Population Mitotic Cells (%)” value [6] was 54%. The “Population Normal (%)” value [6] was 92%, the “Population Pyknosed Nuclei (%)” value [6] was 9% and the “Population Tubulin-Different-Phenotype (%)” value [6] was 15%. For the same compound, the “Total Cell Count” value [6] was 387, the “Population Apoptotic (%)” value [7] was 37% and the “Population Fragmented Nuclei (%)” value [7] was 6%. The “Population Healthy Nuclei (%)” value [7] was 79%, the “Population Hoechst High Intensity Objects (%)” value [7] was 7% and the “Population Membrane Permeable-Phenotype (%)” value [7] was 1%. For the same compound, the “Population Mitochondria Different-Phenotype (%)” value [7] was 46%, the “Population Mitotic Cells (%)” value [7] was 62% and the “Population Normal (%)” value [7] was 92%. The “Population Pyknosed Nuclei (%)” value [7] was 14%, the “Population Tubulin-Different-Phenotype (%)” value [7] was 52% and the “Total Cell Count” value [7] was 612. The “Population Apoptotic (%)” value [8] was 33%, the “Population Fragmented Nuclei (%)” value [8] was 7% and the “Population Healthy Nuclei (%)” value [8] was 78%. The “Population Hoechst High Intensity Objects (%)” value [8] was 13%, the “Population Membrane Permeable-Phenotype (%)” value [8] was 0% and the “Population Mitochondria Different-Phenotype (%)” value [8] was 70%. The “Population Mitotic Cells (%)” value [8] was 66%, the “Population Normal (%)” value [8] was 86% and the “Population Tubulin-Different-Phenotype (%)” value [8] was 48%. The “Total Cell Count” value [8] was 371, the “Population Apoptotic (%)” value [9] was 26% and the “Population Fragmented Nuclei (%)” value [9] was 12%. The “Population Healthy Nuclei (%)” value [9] was 80%, the “Population Hoechst High Intensity Objects (%)” value [9] was 2% and the “Population Membrane Permeable-Phenotype (%)” value [9] was 0%. For the same compound, the “Population Mitochondria Different-Phenotype (%)” value [9] was 22%, the “Population Mitotic Cells (%)” value [9] was 73% and the “Population Normal (%)” value [9] was 97%. The “Population Pyknosed Nuclei (%)” value [9] was 7%, the “Population Tubulin-Different-Phenotype (%)” value [9] was 20% and the “Total Cell Count” value [9] was 816. The “Population Apoptotic (%)” value [10] was 41%, the “Population Fragmented Nuclei (%)” value [10] was 10% and the “Population Membrane Permeable-Phenotype (%)” value [10] was 1%. For the same compound, the “Population Mitochondria Different-Phenotype (%)” value [10] was 27%, the “Population Mitotic Cells (%)” value [10] was 58% and the “Population Pyknosed Nuclei (%)” value [10] was 9%. The “Population Tubulin-Different-Phenotype (%)” value [10] was 19%, the “Total Cell Count” value [10] was 520 and the “Population Apoptotic (%)” value [11] was 40%. For the same compound, the “Population Fragmented Nuclei (%)” value [11] was 13%, the “Population Healthy Nuclei (%)” value [11] was 77% and the “Population Hoechst High Intensity Objects (%)” value [11] was 7%. The “Population Membrane Permeable-Phenotype (%)” value [11] was 1%, the “Population Mitochondria Different-Phenotype (%)” value [11] was 45% and the “Population Mitotic Cells (%)” value [11] was 59%. For the same compound, the “Population Normal (%)” value [11] was 92%, the “Population Pyknosed Nuclei (%)” value [11] was 9% and the “Population Tubulin-Different-Phenotype (%)” value [11] was 38%. The “Total Cell Count” value [11] was 692, the “Population Fragmented Nuclei (%)” value [12] was 10% and the “Population Healthy Nuclei (%)” value [12] was 72%. The “Population Hoechst High Intensity Objects (%)” value [12] was 18%, the “Population Membrane Permeable-Phenotype (%)” value [12] was 0% and the “Population Mitochondria Different-Phenotype (%)” value [12] was 53%. For the same compound, the “Population Mitotic Cells (%)” value [12] was 60%, the “Population Normal (%)” value [12] was 81% and the “Population Pyknosed Nuclei (%)” value [12] was 17%. The “Population Tubulin-Different-Phenotype (%)” value [12] was 36% and the “Total Cell Count” value [12] was 390.

— ChEMBL document CHEMBL5058577, “EUbOPEN Chemogenomics Library 2 (Multiplex)” (2022)
